Measurements pooled from the literature.
Lines come from different studies, so protocols differ.
Target: Serine/threonine-protein kinase Nek1 (NEK1, Homo sapiens, UniProt Q96PY6)
Residues used in one study (Q96PY6 1-1258): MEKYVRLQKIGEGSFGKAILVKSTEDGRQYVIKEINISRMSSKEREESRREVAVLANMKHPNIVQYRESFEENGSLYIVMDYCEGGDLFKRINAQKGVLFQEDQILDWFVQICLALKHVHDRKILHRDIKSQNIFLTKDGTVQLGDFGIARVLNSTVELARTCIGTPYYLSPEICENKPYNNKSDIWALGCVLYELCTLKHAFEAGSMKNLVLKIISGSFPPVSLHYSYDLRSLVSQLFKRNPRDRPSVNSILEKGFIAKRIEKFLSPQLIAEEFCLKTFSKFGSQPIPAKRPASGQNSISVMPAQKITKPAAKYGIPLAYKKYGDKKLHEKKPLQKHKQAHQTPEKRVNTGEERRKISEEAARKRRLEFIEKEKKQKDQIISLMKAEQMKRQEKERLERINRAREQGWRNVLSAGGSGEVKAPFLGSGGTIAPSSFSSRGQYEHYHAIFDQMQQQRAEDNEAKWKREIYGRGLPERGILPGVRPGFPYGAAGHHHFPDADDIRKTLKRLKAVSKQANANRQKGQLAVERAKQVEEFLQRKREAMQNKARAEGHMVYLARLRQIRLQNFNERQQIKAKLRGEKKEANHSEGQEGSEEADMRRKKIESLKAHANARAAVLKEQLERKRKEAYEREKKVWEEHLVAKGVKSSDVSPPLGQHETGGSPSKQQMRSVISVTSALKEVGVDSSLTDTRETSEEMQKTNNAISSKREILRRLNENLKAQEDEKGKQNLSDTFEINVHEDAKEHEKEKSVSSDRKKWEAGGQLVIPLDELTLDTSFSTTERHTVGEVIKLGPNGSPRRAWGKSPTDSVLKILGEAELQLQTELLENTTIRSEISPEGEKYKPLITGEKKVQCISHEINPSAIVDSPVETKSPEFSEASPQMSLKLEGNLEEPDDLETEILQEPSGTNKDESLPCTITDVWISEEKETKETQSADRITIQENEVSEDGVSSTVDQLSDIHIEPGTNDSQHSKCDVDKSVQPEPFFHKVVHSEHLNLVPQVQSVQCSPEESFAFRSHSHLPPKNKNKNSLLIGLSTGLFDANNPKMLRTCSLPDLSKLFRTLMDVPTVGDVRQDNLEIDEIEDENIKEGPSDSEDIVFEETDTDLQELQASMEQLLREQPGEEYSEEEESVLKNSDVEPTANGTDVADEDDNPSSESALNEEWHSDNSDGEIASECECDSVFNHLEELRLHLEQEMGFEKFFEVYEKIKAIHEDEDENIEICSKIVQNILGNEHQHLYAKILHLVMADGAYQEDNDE

Structure (SMILES) | effect on | mode | technique | cell line | tested at | endpoint | result
Cn1cnc(Br)c1C1=CN(c2ncnc3[nH]cnc23)CCS1 | enzyme activity | inhibitor | radiometric | – | 2 µM | inhibition | 96.5%
CC(C)(C)c1nc2c(s1)c1nc(N)ncc1c1ccc(NS(=O)(=O)c3c(F)cccc3F)c(F)c12 | enzyme activity | inhibitor | radiometric | – | 1 µM | remaining activity | 92%
CC(=O)N1CCC(c2ccc(C(=O)NC3=NCCN3)cc2C(F)(F)F)CC1 | cell-free assay | – | competition with immobilised ligand | – | 1 µM | remaining binding | 100%
CC(C)(O)[C@H]1CC[C@H](Nc2ccc3ncc(-c4cccc(C(F)(F)F)c4)n3n2)CC1 | enzyme activity | inhibitor | – | – | 1 µM | remaining activity | 48.3%
CS(=O)(=O)c1cc(C2(NC(=O)c3cncc4c3cnn4-c3ccc(F)cc3)CC2)ccn1 | cell-free assay | – | competition with immobilised ligand | – | 1 µM | remaining binding | 45%
Nc1ncnc2occ(-c3ccc(NC(=O)Nc4cc(C(F)(F)F)ccc4F)cc3)c12 | cell-free assay | inhibitor | – | – | 20 µM | remaining signal | 22%
Cc1c(NC(=O)c2cc(C(N)=O)nc3cc(F)ccc23)c(C(F)(F)F)nn1Cc1ccc(C(C)(C)C)cc1 | cell-free assay | – | competition with immobilised ligand | – | 1 µM | remaining binding | 97%
Cc1sc(C(=O)NC2COC2)cc1-n1cc(NC(=O)Nc2c(F)cccc2Cl)cn1 | enzyme activity | inhibitor | – | – | 10 µM | remaining activity | 90.4%
CO[C@@H](C)c1c(Nc2ccc([C@@H](N(C)C(=O)C3CCS(=O)(=O)CC3)C(F)(F)F)cc2)cnc2cc(Cl)nn12 | cell-free assay | – | competition with immobilised ligand | – | 1 µM | remaining binding | 100%
CS(=O)(=O)CCNCc1ccc(-c2ccc3ncnc(Nc4ccc(OCc5cccc(F)c5)c(Cl)c4)c3c2)o1 | cell-free assay | – | – | – | 0.5 µM | remaining signal | 71.8%
CCCS(=O)(=O)Nc1ccc(F)c(C(=O)c2c[nH]c3ncc(-c4ccc(Cl)cc4)cc23)c1F | enzyme activity | inhibitor | – | – | 1 µM | inhibition | < 20%
C[C@H](c1ccc(F)cc1)N(Cc1cccc(C(=O)O)c1)C(=O)c1cnc2ccccc2c1 | cell-free assay | – | competition with immobilised ligand | – | 1 µM | remaining binding | 100%
CNc1cc(Oc2cc(C(=O)Nc3cc(N4CCN(C)CC4)cc(C(F)(F)F)c3)ccc2C)ncn1 | target engagement in cells | inhibitor | chemoproteomics | Huh-7 | 1 µM | inhibition | -12.5%
C[C@H](c1ccnc(Nc2nc3ccc(-c4cc(N(C)C)ncn4)cc3[nH]2)c1)N1CCN(C(=O)CC(F)(F)F)CC1 | cell-free assay | – | competition with immobilised ligand | – | 0.1 µM | remaining binding | 93%
COc1cc2ncnc(Nc3ccc(Oc4ccccc4)c(C)c3C)c2cc1OC | enzyme activity | inhibitor | – | – | 1 µM | inhibition | -2%
C[C@@H]1CN(c2cc(-c3n[nH]c4ccc(OC5(C)CC5)cc34)ncn2)C[C@H](C)O1 | cell-free assay | – | competition with immobilised ligand | – | 0.1 µM | remaining binding | 100%
COc1ccc(COc2ccc(Cc3cnc(N)nc3N)cc2OC)cc1 | cell-free assay | – | – | – | 0.5 µM | remaining signal | 95.6%
CCCCNc1ncc2c(-c3ccc(F)cc3)nn(C[C@H]3CC[C@H](N)CC3)c2n1 | target engagement in cells | inhibitor | chemoproteomics | – | 20 mM | inhibition | -3.7%
O=C1Nc2ccc(Cl)cc2C1=Cc1cc(Cl)c(O)c(Cl)c1 | cell-free assay | – | – | – | 0.5 µM | remaining signal | 81.5%
Cc1ccc(C(=O)Nc2ccc(CN3CCN(C)CC3)c(C(F)(F)F)c2)cc1C#Cc1cnc2cccnn12 | enzyme activity | inhibitor | – | – | 23.5 nM | remaining activity | 98%
Cc1ccc(Nc2nccc(N(C)c3ccc4c(C)n(C)nc4c3)n2)cc1S(N)(=O)=O | enzyme activity | inhibitor | – | – | 0.5 µM | remaining activity | 105%
CCN1CCN(Cc2ccc(NC(=O)c3ccc(C)c(/C=C/c4cnc5[nH]ccc5c4OC)c3)cc2C(F)(F)F)CC1 | target engagement in cells | inhibitor | chemoproteomics | A-375 | 0.5 µM | inhibition | -15.8%
